Bioassay records as filed in PubChem BioAssay.
MC4R antag cAMP = human MC4R antagonism in cAMP assay. P32245. MC4R-expressing cells, MTII-stimulated cAMP, LANCE TR-FRET. inhibition, % at 6.5 µM. hit rate 0.48% among 360,000;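 active = inhibition above its plate's cutoff, the mean of tested wells on that plate plus 3 SD, cut at about 29% in these data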;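 also: 0% = Melanotan II alone and 100% = Melanotan II plus saturating MCL0020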
Target sequence (P32245 whole entry, looked up): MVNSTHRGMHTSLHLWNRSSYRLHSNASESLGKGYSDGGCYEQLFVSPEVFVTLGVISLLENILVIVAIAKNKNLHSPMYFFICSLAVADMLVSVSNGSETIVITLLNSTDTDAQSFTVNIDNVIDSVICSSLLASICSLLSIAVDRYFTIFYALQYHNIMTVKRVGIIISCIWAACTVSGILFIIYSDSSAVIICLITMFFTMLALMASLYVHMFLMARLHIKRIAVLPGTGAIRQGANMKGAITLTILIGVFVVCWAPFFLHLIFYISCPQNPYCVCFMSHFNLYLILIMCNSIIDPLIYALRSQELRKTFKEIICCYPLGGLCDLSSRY
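system = U2OS cells with stable human MC4R expression | also added = Melanotan II challenge after compound preincubation | dosing = one concentration, 6.5 µM nominal | incubation = compound 30 min, challenge 1 h, detection 1 h | measured by = TR-FRET with Eu-cAMP and labeled anti-cAMP, 671 nm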
Exocytosis inh = blocks lytic granule exocytosis; inhibition, % at 10 µM; TALL-104 LAMP-1 surface exposure, flow cytometry; cells stimulated with thapsigargin and PMA; AID 651702; hit rate 0.66% among 360,000;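 active = inhibition above about 55%, limit read from the data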
MC4R ag barr = agonists of human melanocortin 4 receptor (MC4R) beta-arrestin. U2OS MC4R beta-arrestin complementation, luminescence; percent of melanotan II response, DMSO zero. hit rate 0.98% among 360,000. activation, % at 8.9 µM. P32245;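 active = activation above a per-plate cutoff, the mean activation of sample wells on that plate plus 3 SD, cut at about 8% in these data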
Myeloid diff MLP = compounds promoting myeloid differentiation; AID 624256; hit rate 1% among 360,000; calls only at 10 µM; ER-HoxA9 myeloid progenitors, lysozyme-GFP differentiation, flow cytometry;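 active = normalized GFP-positive differentiation at or above the plate's own cutoff, the solvent-only control mean plus 3 SD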;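 also: cells exposed to compound for four days before flow analysis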
EBI2 block = antagonists of human EBI2 receptor. hit rate 0.81% among 360,000. P32249. inhibition, % at 5 µM. AID 651636. EBI2 beta-arrestin recruitment, luminescence, 7a,25-OHC stimulated; in the data active = inhibition above about 38%;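 also: enzyme fragment complementation signal reports receptor beta-arrestin coupling in cells; 0% = agonist plus DMSO wells and 100% = wells without agonist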
Target sequence (P32249 whole entry, looked up, the tested form may be a part): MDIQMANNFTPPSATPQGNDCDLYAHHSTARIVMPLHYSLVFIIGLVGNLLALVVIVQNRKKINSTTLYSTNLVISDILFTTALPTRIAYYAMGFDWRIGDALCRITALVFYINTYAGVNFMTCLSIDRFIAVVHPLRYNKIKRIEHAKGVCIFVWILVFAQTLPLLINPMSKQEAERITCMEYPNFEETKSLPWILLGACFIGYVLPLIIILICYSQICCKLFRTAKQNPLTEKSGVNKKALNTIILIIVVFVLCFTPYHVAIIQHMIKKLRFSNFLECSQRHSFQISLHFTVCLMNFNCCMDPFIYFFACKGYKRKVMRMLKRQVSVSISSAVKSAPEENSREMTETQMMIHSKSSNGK
An asterisk follows results filed as active; i = inactive; ? = inconclusive; nt = not tested or not shown; + = active, no number. Only some compounds are listed: those with a hit (about 3.7% of all), similar ones and a draw of the others.

SMILES | MC4R antag cAMP | Exocytosis inh | MC4R ag barr | Myeloid diff MLP | EBI2 block
O=C(c1ccc(Br)o1)N1CCN(Cc2ccccc2Cl)CC1 | -2.8 | 3.9 | -1.6 | i | -22.2
N#C/C(=C(/O)COC(=O)COc1cccc(Br)c1)c1nc2ccccc2[nH]1 | 6.1 | -2.2 | 19.9* | i | 2.3
Cc1cc(N2CCN(C)CC2)nc2ccc(NC(=S)NCCCN3CCc4ccccc4C3)cc12 | -1.7 | 58.9* | -1.6 | i | -0.6
COc1ccc(NC(=O)CSc2ncccc2C(=O)OC(C)C)cc1OC | 0.1 | 0.4 | -1.1 | i | -14.5
COc1cccc(CN2CCNC(=O)C2CC(=O)N(Cc2cnn(C)c2)C(C)C)c1 (stereo not drawn) | 18.7 | -3.8 | 1.9 | i | 0.6
COc1ccc(CNC[C@@H](CCCCN(C)Cc2ccc(OC)cc2)N2C[C@H](c3ccccc3)N(CCc3ccc(Cl)c(Cl)c3)C(=O)C2=O)cc1 | 30.0* | -3.2 | 25.0* | i | -23.2
COc1ccc2oc(=Nc3cc(F)ccc3F)c(C(N)=O)cc2c1 | 15.1 | -0.1 | 0.0 | + | 1.5
Cc1ccccc1-c1nnn(Cc2cccc(S(=O)(=O)N3CCOCC3)c2)n1 | 13.4 | -0.6 | -1.7 | i | -7.5
O=C(CSc1nnc(-c2ccccc2)c(-c2ccccc2)n1)Nc1ccc(Br)cn1 | 6.0 | -1.1 | -0.2 | i | 28.1
COc1ccc(C(=O)Nc2ccc(Cl)c(S(=O)(=O)N3CCOCC3)c2)cc1 | 10.1 | 2.3 | 0.1 | i | -0.4
COc1cc(NS(=O)(=O)c2ccc(C)cc2)c2c(c1N)C(=O)c1ccccc1C2=O | 5.3 | 1.6 | -0.8 | + | -0.5
O=C(Nc1ccc(OCC(=O)N2CCOCC2)cc1)c1ccccc1F | 0.3 | -3.2 | 0.4 | i | -9.4
CC1(Br)C(Sc2ccccc2[N+](=O)[O-])=Nc2ccccc21 (stereo not drawn) | nt | 71.9* | nt | i | 12.0
CC(C)Oc1cccc(NC(=O)c2cnccc2C(F)(F)F)c1 | 1.5 | 16.4 | -2.8 | i | -9.6
OCc1cc(-c2ccccn2)no1 | 8.4 | -3.1 | 0.6 | i | -2.7
CC(=O)Nc1ccc(SCCC2CCCCN2C)cc1 (stereo not drawn) | 2.8 | -4.5 | -0.1 | i | -8.3
O=C(O)c1ccccc1-c1ncc(-c2ccccc2)o1 | 5.3 | 1.5 | -0.5 | i | -0.8
O=C(CNS(=O)(=O)c1ccc(Br)s1)N1CCCC1 | -0.2 | 0.8 | -2.3 | i | -7.6
CCc1ccc(NC(=O)CCc2nc3cccnc3n2Cc2ccc(OC)cc2)cc1 | 7.4 | -0.9 | 8.5* | i | 3.9
O=C(NCC(=O)N(Cc1ccco1)C(C(=O)NC1CCCCC1)c1cccnc1)c1cccs1 (stereo not drawn) | 1.0 | -2.1 | 2.1 | + | 3.6
CCOC(=O)c1[nH]c(C)c(C(=O)OCC(=O)N2CCc3ccccc32)c1C | -5.6 | 5.0 | 8.5* | i | 2.2
Cc1cn([C@H]2C[C@H](O)[C@@H](CNS(=O)(=O)N3CCCC3)O2)c(=O)[nH]c1=O | 5.3 | -2.1 | 0.1 | i | 0.3
O=C(NCc1ccccc1Cl)C1CCCN(c2ncnc3c2nc2n3CCCCC2)C1 (stereo not drawn) | 4.7 | -3.1 | -2.6 | + | 14.1
CCc1nc2ccc(C(=O)N(C)CCCN(C)C)cn2c1N(C=O)CCC(C)C | -1.4 | -2.6 | -1.2 | i | -4.5
NCCCNC(=O)c1ccc(/C=N/O)nc1 | 1.9 | -1.7 | -1.0 | i | 1.1
SMILES | MC4R antag cAMP | Exocytosis inh | MC4R ag barr | Myeloid diff MLP | EBI2 block
Cc1c(C(=O)NCc2ccc3c(c2)OCCO3)sc(=O)n1Cc1ccccc1C(F)(F)F | 10.7 | 5.0 | 4.0 | + | 1.0
CC(=NNc1nc2ccccc2o1)c1cc2ccccc2cn1 | 5.4 | 101.0* | -1.2 | ? | 1.5
CCCCNC(=O)C1(C)CCCCN1CC(=O)c1ccc(OC)cc1 (stereo not drawn) | 7.2 | -7.1 | -0.5 | i | 6.2
COc1cc(C=NNC(=O)C(=O)Nc2cccc(Cl)c2)cc(OC)c1O | 4.7 | 2.9 | -1.2 | + | -23.3
CC(=O)Nc1cccc(C(=O)OCc2ccc(C(=O)Oc3ccc(Cl)cc3)cc2)c1 | 8.0 | -3.0 | 13.3* | i | 2.1
N#Cc1c(N)n(CCNC(=O)c2ccccc2)c2nc3ccccc3nc12 | 19.7 | 1.0 | -0.9 | i | -5.4
Fc1ccc(-c2csc3ncnc(N4CCN(Cc5ccccc5)CC4)c23)cc1 | 12.6 | 1.0 | -1.3 | i | 8.5
C=CCOC(=O)C1=C(C)NC(=S)NC1/C=C/c1ccccc1 (stereo not drawn) | 3.9 | 66.2* | 0.0 | i | 5.0
COc1ccc(C(=O)N2CCN(c3ccc(C)c(C)c3)CC2)cc1OC | 17.0 | 4.1 | -1.1 | i | 2.4
Cc1nc(N/N=C/c2ccccc2)nc(N(C)c2ccccc2)c1[N+](=O)[O-] | 3.6 | 4.2 | 10.1* | i | -3.6
Cc1ccc(NC(=O)c2ccc(NCCc3ccccc3)c([N+](=O)[O-])c2)cc1F | 20.4 | 1.3 | 3.2 | i | 21.9
CC(C)(C)c1ccccc1NC(=O)Nc1nc(C(N)c2ccccc2)cs1 (stereo not drawn) | 4.7 | 10.0 | 0.0 | i | 8.1
O=[N+]([O-])c1cccc(N(CC(O)CN2CCCCC2)S(=O)(=O)c2ccccc2)c1 (stereo not drawn) | -2.9 | 18.7 | -1.1 | i | -4.3
Cc1cc(N2CCN(C)CC2)nc2ccc(NC(=S)NCCN3CCc4ccccc4C3)cc12 | 10.5 | 10.5 | -0.9 | i | 10.3
COc1cc(/C=C/c2nc3ccccc3s2)cc(OC)c1O | 4.6 | 5.4 | -1.3 | + | -11.4
COc1ccc(OC)c(CNc2ccc3c(c2)CCC3)c1 | -0.1 | 37.6 | -0.3 | + | -2.3
COc1cccc(-c2sc3ccc(OC)cc3c2-c2ccc(OCCN3CCCC3)cc2)c1 | 11.0 | 26.8 | 27.3* | i | -7.2
Cc1ccc(C(=O)N2CCN(S(=O)(=O)c3ccccc3)CC2)cc1 | -4.2 | -0.7 | 0.3 | i | 11.9
O=C(CCSc1ccc(Cl)c(Cl)c1)NC12CC3CC(CC(C3)C1)C2 | 7.8 | 2.6 | -0.1 | i | 38.0
FC(F)(F)c1ccc(Cl)c(NC(=S)N/N=C/c2ccccc2C(F)(F)F)c1 | 7.0 | -3.8 | 1.5 | i | 19.7
O=C(NCCC1=CCCCC1)C1CCC(=O)N(Cc2ccc(Cl)cc2)C1 (stereo not drawn) | 4.3 | -2.6 | 1.0 | + | 19.3
CCOC(=O)c1oc2ccc(S(=O)(=O)n3nc(-c4ccccc4)cc3N)cc2c1C | 9.2 | -2.2 | 1.0 | + | 1.1
CCOc1ccc(-c2csc(NNC3=NCCCCC3)n2)cc1 | -4.4 | 55.9* | -3.1 | i | 9.5
O=C1C(Cl)=C(NCCN2CCCCC2)C(=O)c2ccccc21 | -37.5 | 56.2* | -0.6 | ? | 6.1
